Experimental data as given in ChEMBL document CHEMBL1135427, “Osteoadsorptive bisphosphonate derivatives of fluoroquinolone antibacterials” (2002).
In brackets after ≈: the same amount, converted by molar mass.

Legend:
Escherichia coli = assay: Antibacterial activity determined as minimal inhibitory concentration (MIC) against Escherichia coli OKI 35034; format: functional
Outline: (§1)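 Agar dilution. Compounds were dissolved in 0.2% NaHCO3, or in DMSO if insoluble, and mixed into molten agar at 50 °C. After the agar set, bacterial suspension was streaked onto the surface. MIC was read after 48 h of incubation at 37 °C.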

Helicobacter pylori [1] = assay: Antibacterial activity determined as minimal inhibitory concentration (MIC) against Helicobacter pylori HIH 27604; format: functional; outline: as §1
Helicobacter pylori [2] = assay: Antibacterial activity determined as minimal inhibitory concentration (MIC) against Helicobacter pylori HIH 27606; format: functional; outline: as §1
Pseudomonas aeruginosa = assay: Antibacterial activity determined as minimal inhibitory concentration (MIC) against Pseudomonas aeruginosa ATCC 27853; format: functional; outline: as §1
[3] = Antibacterial activity determined as minimal inhibitory concentration (MIC) against […] OKI 60002; format: functional; outline: as §1
Salmonella typhi = assay: Antibacterial activity determined as minimal inhibitory concentration (MIC) against Salmonella typhi OKI 10084; format: functional, Salmonella enterica subsp. enterica serovar Typhi; conditions: Salmonella enterica
Outline: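 Agar dilution against a laboratory strain. Compounds were dissolved in 0.2% NaHCO3, or in DMSO if insoluble, and mixed into molten agar at 50 °C. Bacterial suspension was streaked onto the solidified agar. Plates were incubated 48 h at 37 °C. MIC was taken as the lowest concentration inhibiting bacterial growth.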

[4] = test system: Staphylococcus epidermidis; assay: Antibacterial activity determined as minimal inhibitory concentration (MIC) against Staphylococcus epidermidis ATCC 110001; format: functional; outline: as §1
Enterococcus faecalis = assay: Antibacterial activity determined as minimal inhibitory concentration (MIC) against Streptococcus faecalis OKI 80171; format: functional; outline: as §1
Staphylococcus aureus [5] = assay: Antibacterial activity determined as minimal inhibitory concentration (MIC) against Staphylococcus aureus ATCC 25923; format: functional; outline: as §1
[6] = test system: Aggregatibacter actinomycetemcomitans; assay: Antibacterial activity determined as minimal inhibitory concentration (MIC) against Actinobacillus actinomycetecommitans ATCC 29527; format: functional; outline: as §1
Staphylococcus aureus [7] = assay: Antibacterial activity determined as minimal inhibitory concentration (MIC) against Staphylococcus aureus ATCC 12598; format: functional; outline: as §1
Staphylococcus aureus [8] = assay: Antibacterial activity determined as minimal inhibitory concentration (MIC) against Methicillin resistant Staphylococcus aureus; format: functional
Staphylococcus aureus [9] = assay: Antibacterial activity determined as minimal inhibitory concentration (MIC90) against Methicillin sensitive Staphylococcus aureus; format: functional
Outline: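 Broth microdilution on clinical isolates. Compounds were serially diluted from 256 to 0.5 μg/mL. Log-phase bacteria were added (A540 = 0.15 × 10^7 cfu/mL) and incubated 18 h at 37 °C, then growth was inspected macroscopically. MIC was the lowest concentration inhibiting growth. MIC90 was calculated across multiple isolates from median MIC ±1 SD using the z statistic.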

[10] = test system: Aggregatibacter actinomycetemcomitans; assay: Antibacterial activity determined as minimal inhibitory concentration (MIC) against Actinobacillus actinomycetecommitans ATCC 29527; value ranges from 1-2; format: functional; outline: as §1
Staphylococcus aureus [11] = assay: Antibacterial activity determined as minimal inhibitory concentration (MIC) against Staphylococcus aureus ATCC 12598; value ranges from 8-16; format: functional; outline: as §1
Staphylococcus aureus [12] = assay: Antibacterial activity determined as minimal inhibitory concentration (MIC) against Staphylococcus aureus ATCC 25923; value ranges from 8-16; format: functional; outline: as §1

SMILES	MIC (Escherichia coli) [µg/mL]	MIC (Helicobacter pylori [1]) [µg/mL]	MIC (Helicobacter pylori [2]) [µg/mL]	MIC (Pseudomonas aeruginosa) [µg/mL]	MIC [3] [µg/mL]	MIC (Salmonella typhi) [µg/mL]	MIC [4] [µg/mL]	MIC (Enterococcus faecalis) [µg/mL]	MIC (Staphylococcus aureus [5]) [µg/mL]	MIC [6] [µg/mL]	MIC (Staphylococcus aureus [7]) [µg/mL]	MIC (Staphylococcus aureus [8]) [µg/mL]	MIC90 (Staphylococcus aureus [9]) [µg/mL]	MIC [10] [µg/mL]	MIC (Staphylococcus aureus [11]) [µg/mL]	MIC (Staphylococcus aureus [12]) [µg/mL]
CCOP(=O)(OCC)C(N1CCN(c2cc3c(cc2F)c(=O)c(C(=O)O)cn3C2CC2)CC1)P(=O)(OCC)OCC	0.78 (≈ 1.26 µM)	25 (≈ 40.5 µM)	25 (≈ 40.5 µM)	> 100	25 (≈ 40.5 µM)	0.78 (≈ 1.26 µM)	6.25 (≈ 10.1 µM)	50 (≈ 81 µM)	12.5 (≈ 20.2 µM)							
CCOP(=O)(OCC)C(CN1CCN(c2cc3c(cc2F)c(=O)c(C(=O)O)cn3C2CC2)CC1)P(=O)(OCC)OCC	< 0.39	0.78 (≈ 1.24 µM)	< 0.39	3.12 (≈ 4.94 µM)	< 0.39	< 0.39	0.78 (≈ 1.24 µM)	3.12 (≈ 4.94 µM)	3.12 (≈ 4.94 µM)	< 0.25	1 (≈ 1.58 µM)	> 8	3.91 (≈ 6.19 µM)			
O=C(O)c1cn(C2CC2)c2cc(N3CCN(CC(P(=O)(O)O)P(=O)(O)O)CC3)c(F)cc2c1=O	0.78 (≈ 1.5 µM)	3.12 (≈ 6.01 µM)	0.78 (≈ 1.5 µM)	25 (≈ 48.1 µM)	< 0.39	0.78 (≈ 1.5 µM)	25 (≈ 48.1 µM)	50 (≈ 96.3 µM)				> 8	51.3 (≈ 98.8 µM)	2 (≈ 3.85 µM)	16 (≈ 30.8 µM)	16 (≈ 30.8 µM)
O=C(O)c1cn(C2CC2)c2cc(N3CCNCC3)c(F)cc2c1=O [CIPROFLOXACIN]	< 0.39	0.78 (≈ 2.35 µM)	< 0.39	3.12 (≈ 9.42 µM)	< 0.39	< 0.39	0.78 (≈ 2.35 µM)	3.12 (≈ 9.42 µM)	1.56 (≈ 4.71 µM)	0.25 (≈ 0.754 µM)	2 (≈ 6.04 µM)	> 8	1.65 (≈ 4.98 µM)			
O=C(O)c1cn(C2CC2)c2cc(N3CCN(C(P(=O)(O)O)P(=O)(O)O)CC3)c(F)cc2c1=O	< 0.39	12.5 (≈ 24.7 µM)	12.5 (≈ 24.7 µM)	25 (≈ 49.5 µM)	6.25 (≈ 12.4 µM)	0.78 (≈ 1.54 µM)	25 (≈ 49.5 µM)	100 (≈ 198 µM)	50 (≈ 98.9 µM)							
